Source: publication PMC3544975 (Biochemical and biophysical research communications, 2012)
Where two headings read alike, the source gives them in different places.

Assays:
[1] = target: T1, human PMK (Homo sapiens, UniProt Q15126); conditions: read-out: affinity of natural substrates; cited from earlier work
T1 sequence (Q15126 1-192): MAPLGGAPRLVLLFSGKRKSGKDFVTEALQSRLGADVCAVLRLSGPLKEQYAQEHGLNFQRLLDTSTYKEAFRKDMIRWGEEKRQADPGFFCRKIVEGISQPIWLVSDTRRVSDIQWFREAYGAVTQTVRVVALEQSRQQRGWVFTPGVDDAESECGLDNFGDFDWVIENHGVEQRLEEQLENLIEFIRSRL

[2] = target: T1, human PMK; assay: Fluorescence titration; type: binding
How it was run: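 N-terminally His6-tagged human PMK was expressed in E. coli BL21(DE3) Rosetta and purified on Ni-Sepharose. Titration used 5 µM PMK in 20 mM potassium phosphate, 5 mM DTT, 100 mM KCl, 10% glycerol, pH 6.5, at 25 °C. Excitation was 295 nm, with emission recorded over 300–400 nm. The bound-minus-free intensity difference was fitted against ligand concentration to a one-site specific binding equation.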

In the case of `Nc1ncnc2c1ncn2[C@@H]1O[C@H](COP(=O)(O)OP(=O)(O)OP(=O)(O)O)[C@@H](O)[C@H]1O` [ATP, adenosine-5'-triphosphate], the Kd [1] is given as 29 ± 6 µM.

`O=c1cc(-c2ccc(O)c(O)c2)oc2cc(O)cc(O)c12` [luteolin] gave a Kd [2] of 61 ± 19.5 µM.

For `Nc1ncnc2c1ncn2[C@@H]1O[C@H](COP(=O)(O)OP(=O)(O)O)[C@@H](O)[C@H]1O` [ADP, adenosine diphosphate], the Kd [1] is given as 19.9 ± 9 µM.
